# Mdm2 ligase inh – blocks human Mdm2 ubiquitin ligase activity | Q00987 | cell-based MDM2 ubiquitination luciferase reporter, 2 h; 0 = plate control, 100 = twice control, blank-subtracted | signal enhancement, % at 5 µM | hit rate 0.11% among 210,000 | AID 1230;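 active = signal enhancement of 30% or more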;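 also: luminescence tracks abundance of the self-degrading MDM2-luciferase fusion protein; higher signal means inhibition of MDM2 E3 ligase activity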
# Target sequence (Q00987 whole entry, looked up, the tested form may be a part): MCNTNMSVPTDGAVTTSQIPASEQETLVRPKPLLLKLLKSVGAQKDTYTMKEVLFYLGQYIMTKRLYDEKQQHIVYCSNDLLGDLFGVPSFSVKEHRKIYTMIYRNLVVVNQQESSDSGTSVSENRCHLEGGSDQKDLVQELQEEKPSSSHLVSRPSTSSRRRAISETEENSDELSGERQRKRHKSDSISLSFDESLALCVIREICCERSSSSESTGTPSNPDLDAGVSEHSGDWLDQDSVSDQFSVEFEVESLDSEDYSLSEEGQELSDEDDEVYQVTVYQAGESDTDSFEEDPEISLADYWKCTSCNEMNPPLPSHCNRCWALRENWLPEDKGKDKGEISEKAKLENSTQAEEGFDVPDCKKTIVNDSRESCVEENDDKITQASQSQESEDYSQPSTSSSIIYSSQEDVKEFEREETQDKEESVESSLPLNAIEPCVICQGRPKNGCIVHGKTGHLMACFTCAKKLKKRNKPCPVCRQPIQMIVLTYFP
#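 Assay system: stable mammalian line carrying autodegrading MDM2–luciferase fusion reporter; Input: 2000 cells in each well; Compound dosing: single-point 5 µM; Schedule: 2 h compound exposure at 37 °C; Signal: SteadyLite luciferase luminescence after 15 min room-temperature reagent incubation; Evaluation: % luminescence enhancement versus blank-corrected plate control mean; Benchmarks: plate controls and plate blanks.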
# S1P4 agonist – human S1P4 receptor agonism; O95977; S1P4-expressing cell line, agonist reporter assay; activation, % at 4.98 µM; hit rate 0.35% among 220,000; in the data active = activation above about 11%;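 also: 0% = DMSO vehicle and 100% = reference agonist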
# S1P3 antag – S1P3 (human) receptor antagonism. Q99500. CHO S1P3 NFAT-BLA reporter, FRET fluorescence, antagonist mode. inhibition, % at 4.98 µM. hit rate 0.27% among 170,000. AID 485;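 active = inhibition above the plate cutoff, the mean inhibition of test wells on that plate plus 3 SD, cut at about 28% in these data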;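 also: cells challenged with S1P at its EC80 of 0.8 µM; blue over green emission ratio from cleaved BLA substrate after 4 h stimulation; 0% = S1P-stimulated wells and 100% = unstimulated DMSO-only wells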
# S1P4 antag – human S1P4 receptor antagonism. O95977. S1P4-expressing cells, antagonist mode, reporter read-out. inhibition, % at 4.98 µM. hit rate 0.26% among 220,000. AID 1510; in the data active = inhibition above about 29%;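 also: 0% = wells stimulated with agonist and 100% = vehicle wells without agonist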
# Lmaj promast – Leishmania major promastigote growth inhibition | Leishmania major promastigotes, resazurin fluorescence viability | inhibition, % at 10 µM | hit rate 9% among 200,000; in the data active = inhibition above about 50%;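 also: promastigotes grown with compound for 44 hours at 28 °C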
# Lmaj promast 1uM – blocks Leishmania major promastigote growth at 1 uM, repeat screen; shares compounds with Lmaj promast; L. major promastigote growth, resazurin fluorescence, 48 h; inhibition, % at 1 µM; hit rate 13% among 1,100;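 active = inhibition above about 50% in both repeat tests, limit read from the data; inconclusive = one repeat under the set limit, the other over it; inactive = both repeats under the set limit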
# The depositor's hits bear a star; ? = inconclusive; · = no result shown. Many of the other results were omitted from the sample, so hits are more common in it than they were.
SMILES,Mdm2 ligase inh,S1P4 agonist,S1P3 antag,S1P4 antag,Lmaj promast,Lmaj promast 1uM
CCCn1c(SCC(=O)Nc2cccc(S(=O)(=O)N(C)C)c2)nc2ccccc2c1=O,-7,2,3,-14,·,·
OCCC1CN(Cc2cnc(-c3ccc(Cl)cc3)nc2)CCN1C1CCCCC1 (configuration not stated),-12,0,4,-11,87*,12
Cc1cc(OC(=O)C(c2ccccc2)c2ccccc2)c([N+](=O)[O-])c(=O)[nH]1,-16,0,1,-9,58*,-17
Cc1cc2nc(C3CCN(Cc4nnnn4Cc4ccccc4)CC3)[nH]c2cc1C,-16,-2,·,-24,91*,-19
Cc1ccc(SCC(=O)Nc2ccc(N3CCN(C)CC3)c(F)c2)cc1,-5,1,·,-19,100*,2
O=S1(=O)c2ccccc2N=NN1Cc1ccc(Cl)c(Cl)c1,-6,-3,·,16,-2,·
CC(=O)c1sc(N/N=C\c2ccccc2O)nc1C,-9,1,-6,7,5,·
CCn1nc(C)cc1C(=O)N1CCCC(C(=O)c2ccc3ccccc3c2)C1 (configuration not stated),-5,0,-8,-21,10,·
O=C(N/C=N/OCc1cccc(C(F)(F)F)c1)N1OC[C@@H]2COc3ccc4ccccc4c3[C@@H]21,·,1,·,-4,92*,-3
Cc1oc(CC(C)C)c(CN)c1C(=O)O,-5,2,·,-21,-5,·
Cc1ccccc1-c1ncc(CN2CCC(CO)(CCCc3ccccc3)CC2)cn1,-21,0,0,14,2,·
CC(=O)NCCNc1ccc([N+](=O)[O-])cn1,-3,2,-2,-7,62*,-16
CCc1cccc2c(C(=O)CSc3nncn3C)c[nH]c12,-7,1,-17,0,4,·
FC(F)(F)c1ccc2c(c1)C1C=CCC1C(c1ccncc1)N2 (configuration not stated),-38,-1,4,2,88*,-7
CCOC(=O)C1CCCN(c2ccc(NC(=O)c3snc4c(=O)[nH]cnc34)cc2)C1 (configuration not stated),-14,-2,8,-2,76*,14
COC(=O)CC/C(=N/Nc1ccc(Cl)c(Cl)c1)C(=O)OC,3,0,11,-7,1,·
O=C1c2ccccc2NC(c2cccnc2)N1c1ccccc1F (configuration not stated),2,0,-9,-4,31,·
CCN(CC)S(=O)(=O)c1ccc2[nH]c(=O)cc(C(=O)Nc3cccc(C(C)=O)c3)c2c1,-4,1,-19,-8,-3,·
O=c1c2ccccc2sn1-c1ccccc1,-18,1,·,9,100*,-5
COC(=O)C1=C(C(=O)OC)[C@@H]2N(C)c3ccccc3[C@@]23C[C@@H](C(=O)OC)N=C3N1,6,·,·,·,·,·
COc1ccc(N(CC(=O)NCCC2=CCCCC2)S(=O)(=O)c2ccccc2)c(OC)c1,-9,0,-18,14,6,·
N#CC(c1ccc(Cl)cc1)c1ccc2c(C(F)(F)F)cc(C(F)(F)F)nc2n1 (configuration not stated),-6,4,·,4,100*,56*
O=C1c2ccccc2C(=O)C12Cc1ccccc1N1CCN(c3ccccc3)CC12 (configuration not stated),-21,1,-39,-22,65*,67*
O=c1cc(-c2cccc3ccccc23)[nH][nH]1,-19,-1,-12,0,80*,-11
CC(C)(C)c1cc(CSC(=S)NC2CCS(=O)(=O)C2)c(Br)c(C(C)(C)C)c1 (configuration not stated),-6,-1,-31,-10,95*,8
SMILES,Mdm2 ligase inh,S1P4 agonist,S1P3 antag,S1P4 antag,Lmaj promast,Lmaj promast 1uM
O=[N+]([O-])c1cccc(-c2noc(-c3ccco3)n2)c1,-100,0,-8,7,·,·
Cc1ccc(-c2[nH]nc(N)c2N=Nc2ccccc2C)cc1,-4,0,·,-33,100*,-19
C#CCNC(=O)C1=C[C@H](C)[C@@H](CCCO)[C@H](OCC)O1,·,1,-18,-13,-11,·
C=C(C)CNC(=S)N/N=C/c1ccco1,·,0,0,-6,·,·
Cc1ccc(Cn2c(NCCCn3ccnc3)nc3c2c(=O)n(C)c(=O)n3C)cc1,-23,1,-23,-16,35,·
S=c1[nH]nc(-c2cc(-c3ccco3)[nH]n2)n1-c1cccc2ccccc12,-17,0,·,-12,98*,2
COc1ccc(-n2cc(-c3ccc(OC(F)F)cc3)[n+]3c2CCCCC3)cc1,-19,-1,-24,-3,99*,-12
CCCSc1nnc(Sc2nnnn2-c2ccccc2)s1,-13,0,-5,8,88*,46
COc1ccc(C2C(C#N)=C(N)N(c3sc4c(c3C#N)CCCC4)C3=C2C(=O)CC(C)(C)C3)cc1OC (configuration not stated),-11,-2,·,-7,21,·
N=C(N)c1ccc(OCCCCCOc2ccc(C(=N)N)cc2)cc1,·,3,1,-12,100*,100*
Cc1cc(C)n(S(=O)(=O)/C=C/c2ccccc2)n1,-19,2,·,4,98*,-2
Cn1nc([N+](=O)[O-])nc1Oc1ccccc1N,-19,-1,·,-16,97*,-6
Cc1cc(C)nc(N/N=C/c2cc(Br)ccc2O)n1,-10,0,0,-3,·,·
CCCCOC(=O)/C=C/c1ccc(OC(=O)OC)c(OC(=O)OC)c1,-12,1,-11,-22,-6,·
CCCn1c(O)c(N=N)c2ccccc21,-18,1,-11,-8,-8,·
COc1ccc(C(=O)O/N=C(\N)Cc2ccc(Cl)cc2)cc1OC,-19,-2,·,14,66*,-4
CCOc1ccc2nc(NC3=NC(c4ccc(OC)cc4)CC(=O)N3)nc(C)c2c1 (configuration not stated),6,0,·,-9,15,·
CCOC(=O)c1nc2cc3n(c(C)c-2c1C)C(C)C(CC)=C3C (configuration not stated),·,1,·,-2,99*,29
Fc1ccc(N2CCN(C(c3cccs3)c3nnnn3C3CCCC3)CC2)cc1 (configuration not stated),-36,1,22,-6,16,·
Cc1[nH]c2ccccc2c1C(c1ccccn1)N1CCC(C(N)=O)CC1 (configuration not stated),3,0,7,-13,60*,5
CC(Cc1ccccc1)C(=O)N1CCN(C)CC1 (configuration not stated),·,0,-12,7,-3,·
Cc1[nH]nc2c1C(c1ccc3c(c1)OCO3)C(C#N)=C(N)O2 (configuration not stated),-10,-2,-20,-5,35,·
Oc1ccc(-c2nc3c4c(ncn3n2)-c2ccccc2CC42CCCC2)cc1,-8,1,-5,-27,87*,7

# Assay outcomes deposited in PubChem by several laboratories.
